Entries after “also recorded” stand apart in the source; their conditions may differ. Each block holds one compound with its values, some of them ahead of it.
Experiments:
[1] = molecular target: aggregated amyloid peptide Aβ1-40 (Homo sapiens, UniProt P05067); assay: In vitro Aβ1-40 binding affinity by fluorescence titration; conditions: for fold weaker Aβ binding affinity compared to 4: ratio of Kd vs compound 4; for decrease in Aβ binding affinity: compared to 4
Aβ plaques [2] = assay: In vivo BBB delivery to Aβ plaque-bearing PDAPP mouse brain; set-up: species or system PDAPP transgenic mice; conditions: single 50 mg/kg IP, ten-month-old PDAPP mice, sacrificed 48 h after injection
In short: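 Ten-month-old PDAPP transgenic mice received a single ip dose of 50 mg/kg test compound, with vehicle-only controls (10% DMSO/PBS). At 48 h they were killed by transcardial perfusion with 4% PFA in PBS. Brains were cryoprotected, frozen, sectioned, postfixed 5 min in 4% PFA, washed in PBS and mounted. Plaque fluorescence was imaged in hippocampal CA1 and dentate gyrus at 10× and 40×.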

[3] = DPPH free radical scavenging assay; assay type: physicochemical; conditions: for fold less potent than quercetin in DPPH free radical scavenging: p < 0.05 vs quercetin; for DPPH free radical scavenging activity relative to quercetin: vs quercetin IC50 = 1.3 ± 1.1 μM
[4] = test system: Aβ plaques in human AD brain sections; assay: Fluorescence staining of human AD brain sections; assay type: binding; conditions: 50 μM, 30 min, 9:1 PBS:EtOH, frozen sections 10 μm
In short: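 Frozen 10 μm sections of human AD brain and age-matched control brain. Stained 30 min with 50 μM test compound in 9:1 PBS/EtOH, made by diluting a DMSO stock to 0.50 mM in EtOH and then into PBS/EtOH. Washed in turn with 75% aqueous EtOH, 95% EtOH and xylene. Plaque staining was read by fluorescence microscopy.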

Aβ plaques [5] = assay type: binding, APP/PS1 transgenic mouse
In short: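 Brains from 11-month-old APP/PS1 mice (Tg2576 APP Swedish × M146L PS1 line) were perfused with 4% paraformaldehyde, cryoprotected in 20% sucrose and cut into 10 μm frozen sections, three per dilution point. Sections were stained 30 min with 50 μM test compound in 9:1 PBS/EtOH, then washed in 75% EtOH, 95% EtOH and xylene. S/N was taken as plaque fluorescence over background tissue.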

Aβ plaques [6] = conditions: APP or APP/PS1 mice; cited from earlier work

aggregated amyloid peptide Aβ1-40, sequence (P05067 672-711 limits assumed): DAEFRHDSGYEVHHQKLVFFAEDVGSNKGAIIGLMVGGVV

- fold weaker Aβ binding affinity compared to 4 [1]: 17 to 27 fold
Structure (SMILES): Oc1cc(O)cc(/C=C/c2ccc(/C=C/c3cc(O)cc(O)c3)cc2)c1 [Compound 10, (E,E)-1,4-bis(3,5-dihydroxystyryl)benzene]
- BBB crossing and Aβ plaque binding in vivo (Aβ plaques [2]): crossed the BBB and bound to Aβ plaques in vivo
- fold less potent than quercetin in DPPH free radical scavenging [3]: 3 to 7 fold
- staining of Aβ plaques in human AD brain sections [4]: bind specifically to Aβ plaques in human brain sections

- fold weaker Aβ binding affinity compared to 4 [1]: 16 fold
Structure (SMILES): Oc1ccc(/C=C/c2ccc(/C=C/c3ccccc3)cc2)cc1 [Compound 11, (E,E)-1-styryl-4-(4-hydroxystyryl)benzene]

- fold weaker Aβ binding affinity compared to 4 [1]: 17 to 27 fold
Structure (SMILES): Oc1ccc(/C=C/c2ccc(/C=C/c3cc(O)cc(O)c3)cc2)cc1 [Compound 14, (E,E)-1-(4-hydroxystyryl)-4-(3,5-dihydroxystyryl)benzene]
- fold less potent than quercetin in DPPH free radical scavenging [3]: 3 to 7 fold

- decrease in Aβ binding affinity [1]: two order of magnitude decrease
Structure (SMILES): Oc1ccc(/C=C/c2ccccc2/C=C/c2ccc(O)cc2)cc1 [Compound 7, (E,E)-1,2-bis(4-hydroxystyryl)benzene]
- fold less potent than quercetin in DPPH free radical scavenging [3]: 3 to 7 fold

- decrease in Aβ binding affinity [1]: three orders of magnitude weaker
Structure (SMILES): Oc1ccc(/C=C/c2ccc(O)cc2)cc1 [Compound 16]
- DPPH free radical scavenging activity relative to quercetin [3]: no less effective than quercetin

- fold weaker Aβ binding affinity compared to 4 [1]: 84 fold
- Aβ binding specificity (Aβ plaques [5]; APP/PS1 mouse brain sections): good binding specificity
Structure (SMILES): Oc1ccccc1/C=C/c1ccc(/C=C/c2ccccc2O)cc1 [Compound 9, (E,E)-1,4-bis(2-hydroxystyryl)benzene]
- fold less potent than quercetin in DPPH free radical scavenging [3]: 3 to 7 fold

- fold weaker Aβ binding affinity compared to 4 [1]: 17 to 27 fold
Structure (SMILES): Oc1ccc(/C=C/c2ccc(/C=C/c3ccc(O)c(O)c3)cc2)cc1 [Compound 13, (E,E)-1-(4-hydroxystyryl)-4-(3,4-dihydroxystyryl)benzene]

Structure (SMILES): Oc1ccc(/C=C/c2ccc(/C=C/c3ccc(O)cc3)cc2)cc1 [Compound 4, (E,E)-1,4-bis(4-hydroxystyryl)benzene]
- BBB crossing and Aβ plaque binding in vivo (Aβ plaques [2]; 50 mg/kg): crossed the BBB and bound to Aβ plaques in vivo; also recorded: crossed the blood-brain-barrier and bound to Aβ plaques in vivo
- DPPH free radical scavenging activity relative to quercetin [3]: no less effective than quercetin
- staining of Aβ plaques in human AD brain sections [4]: bind specifically to Aβ plaques in human brain sections

Structure (SMILES): Oc1cccc(/C=C/c2ccc(/C=C/c3ccc(O)c(O)c3)cc2)c1 [Compound 15, (E,E)-1-(3-hydroxystyryl)-4-(3,4-dihydroxystyryl)benzene]
- fold less potent than quercetin in DPPH free radical scavenging [3]: 3 to 7 fold

Structure (SMILES): Oc1cccc(/C=C/c2ccc(/C=C/c3cccc(O)c3)cc2)c1 [Compound 8, (E,E)-1,4-bis(3-hydroxystyryl)benzene]
- BBB crossing and Aβ plaque binding in vivo (Aβ plaques [2]; 50 mg/kg): crossed the BBB and bound to Aβ plaques in vivo; also recorded: crossed the blood-brain-barrier and bound to Aβ plaques in vivo
- staining of Aβ plaques in human AD brain sections [4]: bind specifically to Aβ plaques in human brain sections

- fold weaker Aβ binding affinity compared to 4 [1]: 6 fold
- fold loss in specificity compared to 4 (Aβ plaques [5]; ratio of S/N vs compound 4): 2.4 fold
Structure (SMILES): Oc1ccc(C#Cc2ccc(C#Cc3ccc(O)cc3)cc2)cc1 [Compound 17]

Structure (SMILES): O=C(O)c1cc(/C=C/c2ccc(/C=C/c3ccc(O)c(C(=O)O)c3)c(F)c2)ccc1O [FSB]
- BBB penetration and binding to Aβ plaques (Aβ plaques [6]): penetrate the blood – brain barrier (BBB) and bind to Aβ plaques

Structure (SMILES): O=C(O)c1cc(/C=C/c2ccc(/C=C/c3ccc(O)c(C(=O)O)c3)cc2)ccc1O [Compound X-34]
- BBB penetration and binding to Aβ plaques (Aβ plaques [6]): penetrate the blood – brain barrier (BBB) and bind to Aβ plaques

- fold weaker Aβ binding affinity compared to 4 [1]: 370 fold
- fold weaker Aβ binding affinity compared to 8 ([1]; ratio of Kd vs compound 8): 660 fold
Structure (SMILES): Oc1ccc(/C=C/c2ccc(/C=C/c3cccc(O)c3)cc2)cc1 [Compound 12, (E,E)-1-(4-hydroxystyryl)-4-(3-hydroxystyryl)benzene]
- DPPH free radical scavenging activity relative to quercetin [3]: no less effective than quercetin

- decrease in Aβ binding affinity [1]: two order of magnitude decrease
Structure (SMILES): Oc1ccc(/C=C/c2cccc(/C=C/c3ccc(O)cc3)c2)cc1 [Compound 6, (E,E)-1,3-bis(4-hydroxystyryl)benzene]
- DPPH free radical scavenging activity relative to quercetin [3]: no less effective than quercetin

From article PMC3057505 (Journal of medicinal chemistry, 2010)
